Legend:
[1] = assay type: in vivo, human
Summary of the method: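 10 healthy male Korean volunteers, fasted from the night before until 1 PM, took 9 g extract orally with 100 mL water at 8 AM. Heparinised blood was drawn predose and at 4–14 h hourly, 24 and 36 h, and plasma was stored at -70℃. LC-MS/MS used a digoxin internal standard, an ODS column with methanol:water gradient, and 2–100 ng/mL plasma standards. Non-compartmental analysis used trapezoidal AUC, reported as mean±SD.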

[2] = oral ginseng powder, healthy men, some individual variation; cited from earlier work

Row | SMILES | AUC(0-inf) ([1]; male, human, plasma, po) [ng·h/mL] | AUC(0-t) ([1]; male, human, plasma, po) [ng·h/mL] | half-life ([1]; male, human, plasma, po) [h] | plasma concentration at 36 h after taking the extract ([1]; single oral 9 g Korean Red Ginseng extract, detected in 8 subjects) [ng/mL] | time of detection after oral administration [2] [h]
1 | CC(C)=CCC[C@](C)(O[C@@H]1O[C@H](CO[C@@H]2O[C@H](CO)[C@@H](O)[C@H](O)[C@H]2O)[C@@H](O)[C@H](O)[C@H]1O)[C@H]1CC[C@]2(C)[C@@H]1[C@H](O)C[C@@H]1[C@@]3(C)CC[C@H](O[C@@H]4O[C@H](CO)[C@@H](O)[C@H](O)[C@H]4O[C@@H]4O[C@H](CO)[C@@H](O)[C@H](O)[C@H]4O)C(C)(C)[C@@H]3CC[C@]12C [Ginsenoside Rb1, ginsenoside Rb1] | 308 ± 146 | 102 ± 51 | 58.5 ± 14.3 |  | 
2 | CC(C)=CCC[C@](C)(O[C@@H]1O[C@H](CO)[C@@H](O)[C@H](O)[C@H]1O)[C@H]1CC[C@]2(C)[C@@H]1[C@H](O)C[C@@H]1[C@@]3(C)CC[C@H](O)C(C)(C)[C@@H]3CC[C@]12C [Compound K, 20-O-β-Ɗ-glucopyranosyl-20(S)-protopanaxadiol] |  |  |  | 0.90 ± 0.74 | 8

— PMC3825860 (Journal of Ginseng Research, 2013)
